Results as given in ChEMBL document CHEMBL1138283, “5'-O-[(N-acyl)sulfamoyl]adenosines as antitubercular agents that inhibit MbtA: an adenylation enzyme required for siderophore biosynthesis of the mycobactins” (J Med Chem, 2007).
≈ marks a conversion by molar mass, not a printed value.

Columns and labels:
[1] = tested on: Mycobacterium tuberculosis; assay: Antimycobacterial activity against Mycobacterium tuberculosis H37Rv in iron deficient GAST medium; format: functional
Outline: (§1)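 Broth microdilution MIC against M. tuberculosis H37Rv in iron-deficient GAST, or GAST supplemented with 200 μM FeCl3 (iron-rich). Compounds added from DMSO stocks; DMSO-only wells as negative control, isoniazid as positive control. Initial density 10^4–10^5 cells/assay, 37 °C, growth read as OD620 at 10–14 days. Run in quadruplicate; reported as MIC99.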

[2] = target: T1, Salicyl-AMP ligase / salicyl-S-ArCP synthetase (Mycobacterium tuberculosis, UniProt P71716); assay: Inhibition of Mycobacterium tuberculosis recombinant MbtA expressed in Escherichia coli by ATP/PPi exchange assay; details: read-out: Ki app
T1 sequence (P71716 whole entry): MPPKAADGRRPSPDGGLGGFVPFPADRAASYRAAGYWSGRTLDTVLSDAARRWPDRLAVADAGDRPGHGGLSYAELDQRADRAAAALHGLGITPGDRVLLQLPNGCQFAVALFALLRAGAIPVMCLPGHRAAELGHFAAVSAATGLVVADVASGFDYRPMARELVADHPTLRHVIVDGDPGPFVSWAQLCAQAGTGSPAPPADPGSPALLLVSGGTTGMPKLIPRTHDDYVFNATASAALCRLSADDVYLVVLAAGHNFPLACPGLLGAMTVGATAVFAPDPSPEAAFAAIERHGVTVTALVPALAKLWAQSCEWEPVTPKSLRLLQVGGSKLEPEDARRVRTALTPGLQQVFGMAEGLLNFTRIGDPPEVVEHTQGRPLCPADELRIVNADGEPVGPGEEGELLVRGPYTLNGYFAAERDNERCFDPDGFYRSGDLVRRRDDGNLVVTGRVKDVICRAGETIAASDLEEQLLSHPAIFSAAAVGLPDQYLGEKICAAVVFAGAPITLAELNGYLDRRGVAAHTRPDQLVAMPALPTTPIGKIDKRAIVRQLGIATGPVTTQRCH
Outline: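 Recombinant MbtA expressed in E. coli, 7 nM, at 37 °C in 75 mM Tris-HCl pH 7.5, 10 mM MgCl2, 2 mM DTT, 250 μM salicylic acid, 10 mM ATP, 1 mM PPi. Reaction started with [32P]PPi, five inhibitor concentrations, in duplicate. Initial rates (≤10% reaction) measured. Quenched with HClO4/PPi/charcoal; charcoal-bound [32P]ATP counted by scintillation. Apparent Ki from Hill or Morrison (tight-binding) fits.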

[3] = tested on: Mycobacterium tuberculosis; assay: Antimycobacterial activity against Mycobacterium tuberculosis H37Rv in iron rich GAST medium; format: functional; outline: as §1

SMILES | MIC99 [1] | Ki [2] | MIC99 [3]
Nc1ncnc2c1ncn2[C@@H]1O[C@H](COS(=O)(=O)NC(=O)c2ccccc2F)[C@@H](O)[C@H]1O | 12.5 µM (≈ 5.86 µg/mL) | 0.038 µM | 50 µM (≈ 23.4 µg/mL)
Nc1ncnc2c1ncn2[C@@H]1O[C@H](COS(=O)(=O)NC(=O)c2ccccc2Cl)[C@@H](O)[C@H]1O | > 200 µM | 18.1 µM | > 200 µM
Nc1ncnc2c1ncn2[C@@H]1O[C@H](COS(=O)(=O)NC(=O)c2cccc(Cl)c2O)[C@@H](O)[C@H]1O | 50 µM (≈ 25 µg/mL) | 0.061 µM | > 200 µM
Nc1ncnc2c1ncn2[C@@H]1O[C@H](COS(=O)(=O)NC(=O)c2ccc(Cl)cc2O)[C@@H](O)[C@H]1O | 12.5 µM (≈ 6.26 µg/mL) | 0.012 µM | 50 µM (≈ 25 µg/mL)
Nc1ncnc2c1ncn2[C@@H]1O[C@H](COS(=O)(=O)NC(=O)c2cc(Cl)ccc2O)[C@@H](O)[C@H]1O | 12.5 µM (≈ 6.26 µg/mL) | 0.02 µM | 50 µM (≈ 25 µg/mL)
Nc1ncnc2c1ncn2[C@@H]1O[C@H](COS(=O)(=O)NC(=O)c2ccc(F)cc2O)[C@@H](O)[C@H]1O | 0.098 µM (≈ 0.0475 µg/mL) | 0.012 µM | 0.39 µM (≈ 0.189 µg/mL)
Nc1ncnc2c1ncn2[C@@H]1O[C@H](COS(=O)(=O)NC(=O)c2ccc(Br)cc2O)[C@@H](O)[C@H]1O | 6.25 µM (≈ 3.41 µg/mL) | 0.021 µM | 50 µM (≈ 27.3 µg/mL)
Cc1ccc(C(=O)NS(=O)(=O)OC[C@H]2O[C@@H](n3cnc4c(N)ncnc43)[C@H](O)[C@@H]2O)c(O)c1 | 1.56 µM (≈ 0.75 µg/mL) | 0.014 µM | 25 µM (≈ 12 µg/mL)
Nc1ncnc2c1ncn2[C@@H]1O[C@H](COS(=O)(=O)NC(=O)c2ccc(C(F)(F)F)cc2O)[C@@H](O)[C@H]1O | > 200 µM | 4.38 µM | > 200 µM
Nc1ccc(C(=O)NS(=O)(=O)OC[C@H]2O[C@@H](n3cnc4c(N)ncnc43)[C@H](O)[C@@H]2O)c(O)c1 | 1.56 µM (≈ 0.751 µg/mL) | 0.04 µM | 25 µM (≈ 12 µg/mL)
Nc1ncnc2c1ncn2[C@@H]1O[C@H](COS(=O)(=O)NC(=O)c2c(O)cccc2F)[C@@H](O)[C@H]1O | 0.78 µM (≈ 0.378 µg/mL) | 0.0073 µM | 3.13 µM (≈ 1.52 µg/mL)
Nc1ncnc2c1ncn2[C@@H]1O[C@H](COS(=O)(=O)NC(=O)c2cccc(O)c2O)[C@@H](O)[C@H]1O | > 200 µM | 0.137 µM | > 200 µM
Nc1ncnc2c1ncn2[C@@H]1O[C@H](COS(=O)(=O)NC(=O)c2ccc(O)c(O)c2)[C@@H](O)[C@H]1O | > 200 µM | > 100 µM | > 200 µM
Nc1ncnc2c1ncn2[C@@H]1O[C@H](COS(=O)(=O)NC(=O)c2ccc[nH]c2=O)[C@@H](O)[C@H]1O | > 200 µM | 3.7 µM | > 200 µM
Nc1ncnc2c1ncn2[C@@H]1O[C@H](COS(=O)(=O)NC(=O)c2cccnc2F)[C@@H](O)[C@H]1O | > 200 µM | 2.9 µM | > 200 µM
Nc1ncnc2c1ncn2[C@@H]1O[C@H](COS(=O)(=O)NC(=O)c2cccnc2Cl)[C@@H](O)[C@H]1O | 12.5 µM (≈ 6.07 µg/mL) | 0.175 µM | 50 µM (≈ 24.3 µg/mL)
Nc1ncnc2c1ncn2[C@@H]1O[C@H](COS(=O)(=O)NC(=O)N2CCOCC2)[C@@H](O)[C@H]1O | > 200 µM | > 100 µM | > 200 µM
Nc1ncnc2c1ncn2[C@@H]1O[C@H](COS(=O)(=O)NC(=O)C2CCCC2)[C@@H](O)[C@H]1O | > 200 µM | 49.8 µM | > 200 µM
Nc1ncnc2c1ncn2[C@@H]1O[C@H](COS(=O)(=O)NC(=O)C2CCCCC2)[C@@H](O)[C@H]1O | > 200 µM | 17.3 µM | > 200 µM
CC(=O)NS(=O)(=O)OC[C@H]1O[C@@H](n2cnc3c(N)ncnc32)[C@H](O)[C@@H]1O | > 200 µM | > 100 µM | > 200 µM
COC(=O)NS(=O)(=O)OC[C@H]1O[C@@H](n2cnc3c(N)ncnc32)[C@H](O)[C@@H]1O | > 200 µM | 2.5 µM | > 200 µM
Nc1ncnc2c1ncn2[C@@H]1O[C@H](COS(=O)(=O)NC(=O)Cc2ccccc2)[C@@H](O)[C@H]1O | > 200 µM | > 100 µM | > 200 µM
[N-]=[N+]=Nc1c(F)c(F)c(C(=O)NS(=O)(=O)OC[C@H]2O[C@@H](n3cnc4c(N)ncnc43)[C@H](O)[C@@H]2O)c(F)c1F | > 200 µM | > 100 µM | > 200 µM
Nc1ncnc2c1ncn2[C@@H]1O[C@H](CNC(=O)c2coc3ccccc3c2=O)[C@@H](O)[C@H]1O | 12.5 µM (≈ 5.48 µg/mL) | > 100 µM | 50 µM (≈ 21.9 µg/mL)
Nc1ncnc2c1ncn2[C@@H]1O[C@H](CNS(=O)(=O)NC(=O)c2ccccc2O)[C@@H](O)[C@H]1O |  |  | 0.39 µM (≈ 0.182 µg/mL)
Nc1ncnc2c1ncn2[C@@H]1O[C@H](CNC(=O)NC(=O)c2ccccc2O)[C@@H](O)[C@H]1O | 200 µM (≈ 85.9 µg/mL) | 1.25 µM | > 200 µM
Nc1ccccc1C(=O)NS(=O)(=O)OC[C@H]1O[C@@H](n2cnc3c(N)ncnc32)[C@H](O)[C@@H]1O | > 200 µM | 0.77 µM | > 200 µM
Nc1ncnc2c1ncn2[C@@H]1O[C@H](COS(=O)(=O)NC(=O)c2ccccc2)[C@@H](O)[C@H]1O | 12.5 µM (≈ 5.63 µg/mL) | 0.092 µM | 50 µM (≈ 22.5 µg/mL)
Nc1ncnc2c1ncn2[C@@H]1O[C@H](COS(=O)(=O)NC(=O)c2ccccc2[N+](=O)[O-])[C@@H](O)[C@H]1O | > 200 µM | 7.32 µM | > 200 µM
Nc1ncnc2c1ncn2[C@@H]1O[C@H](COS(=O)(=O)NC(=O)[C@@H](N)Cc2ccccc2)[C@@H](O)[C@H]1O [PHESA] | > 200 µM | 36.5 µM | > 200 µM
